One block for each compound: values may come before it.
Columns and labels:
ANO 1 = assay type: cell-based, rat; details: for Effect on ANO 1 current density (channel activation): bath application of 20 µM TFP or 50 µM J-8 for 10–70 min
Outline: (§1)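 HEK 293 cells transiently transfected with rat ANO with C-terminal YFP tag; cells of similar YFP intensity recorded whole-cell. Bath (mM): 150 CsCl, 10 HEPES, 10 EGTA, pH 7.4. Pipette: 150 mM Cl−, 10 mM HEDTA, 10 mM HEPES, pH 7.0, free Ca2+ 0.7–62 µM. Ramps −80 to +80 mV (1 s), every 15 s from 2 min after breakthrough; current density in pA/pF.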

ANO 2 = assay type: cell-based, rat; details: for Effect on ANO 2 current density (channel activation): bath application of 20 µM TFP or 50 µM J-8 for 10–70 min
Outline: as §1

CaM = CaM (Bos taurus, UniProt P62157); experiment: Badan fluorescence peptide-binding assay with CaM; details: 3 µM peptide, 1.5 µM CaM, free Ca2+ 0.007 to 10 µM
[1] = target: Badan-labeled ANO 1 RCBM peptide, mutant m2,6 (rat); experiment: other fluorescence titration
[2] = target: Badan-labeled ANO 2 RCBM peptide, mutant m2,6 (rat); experiment: other fluorescence titration
[3] = target: Badan-labeled ANO 1 RCBM peptide, mutant m15,20 (rat); experiment: other fluorescence titration
[4] = target: Badan-labeled ANO 2 RCBM peptide, mutant m15,20 (rat); experiment: other fluorescence titration

Compound: NCCCCCCCCNS(=O)(=O)c1cccc2c(I)cccc12 [J-8]
Effect on ANO 1 current density (channel activation) (ANO 1): did not significantly reduce
Effect on ANO 2 current density (channel activation) (ANO 2): did not significantly reduce

Compound: CN1CCN(CCCN2c3ccccc3Sc3ccc(C(F)(F)F)cc32)CC1 [TFP, trifluoperazine]
Effect on ANO 1 current density (channel activation) (ANO 1): did not significantly reduce
Effect on ANO 2 current density (channel activation) (ANO 2): did not significantly reduce

CaM binding of Badan-labeled peptide (Ca2+-dependent change of emission spectra) (CaM): completely abolished CaM binding
Compound: RKLEYEEEASYGVFYKEQPIDEVRK [ANO ctrl]

EC50 of free Ca^2+ for CaM binding [1]: 12 µM
EC50 of free Ca^2+ for CaM binding [2]: 6 µM
EC50 of free Ca^2+ for CaM binding [3]: 15.2 µM
EC50 of free Ca^2+ for CaM binding [4]: 0.6 µM
Compound: wild-type calmodulin (wt CaM), purchased (from UniProt P0DP23 1-149) (natural protein)

Compound: CN[C@@H]1C[C@H]2O[C@@](C)([C@@H]1OC)n1c3ccccc3c3c4c(c5c6ccccc6n2c5c31)C(=O)NC4 [staurosporine]
Effect on ANO 1 channel activation or inactivation (ANO 1; 0.2–2 µM, 5–50 min, applied to the bath solution, 6 cells, unpublished data): did not detect any effect
Effect on ANO 2 channel activation or inactivation (ANO 2; 0.2–2 µM, 5–50 min, applied to the bath solution, 18 cells, unpublished data): did not detect any effect

— PMC3787769 (The Journal of General Physiology, 2013)
